Measured values reported in ChEMBL document CHEMBL1150371, “Design and synthesis of benzenesulfonanilides active against methicillin-resistant Staphylococcus aureus and vancomycin-resistant Enterococcus” (Bioorg Med Chem, 2008).
Values after ≈ are worked out from the molar mass of the structure shown. Active and inactive are the calls of the source. No cut-off for these calls is given here.

Legend:
[1] = test system: Staphylococcus aureus; assay: Antimicrobial activity against methicillin-resistant Staphylococcus aureus OM584 by microdilution method; format: functional
How it was run: (§1)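 Broth microdilution MIC per Japan Society of Chemotherapy standard method. Cultures grown in sensitivity test broth at 37 °C to OD620 0.1, inoculum ≈10^5 CFU/mL. Twofold dilutions from DMSO stock, 500 to 0.2 µg/mL; 20 h, 37 °C, humid. MIC = lowest concentration clearly inhibiting growth by visual inspection; vancomycin standard; media, DMSO and water controls; at least duplicate.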

[2] = test system: Enterococcus faecium; assay: Antimicrobial activity against vancomycin-resistant Enterococcus faecium FN-1 by microdilution susceptibility test; format: functional; how it was run: as §1
[3] = test system: Staphylococcus aureus; assay: Antimicrobial activity against methicillin-resistant Staphylococcus aureus at […] by disk diffusion method; format: functional
How it was run: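 Overnight nutrient-broth culture (35 °C, 12–18 h) of MRSA OM584 spread on Mueller-Hinton agar; 8-mm paper discs given 10 µL of 20 mM compound in DMSO; plates incubated at 37 °C about 20 h; inhibition zones measured and scored: −, ± (0–1 mm), +1 (1–15 mm), +2 (15–20 mm), +3 (>20 mm).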

[4] = test system: Mus musculus; assay: Acute toxicity in mouse at 100 mg/kg, ip upto 14 days; format: organism-based; design: dose 100 mg/kg, route intraperitoneal; conditions: in vivo, 336 h
How it was run: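 Male mice (15–30 g), water only for 12 h beforehand; compound in 0.5% CMC given ip at doses up to 100 mg kg-1, n = 5/group; toxic symptoms observed up to 14 days.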

| SMILES | MIC [1] [µg/mL] | MIC [2] [µg/mL] | Activity [3] | other results |
| --- | --- | --- | --- | --- |
| Cc1ccc(NS(=O)(=O)c2cc(Cl)cc(Cl)c2)cc1 | > 250 | 62.5 (≈ 198 µM) |  |  |
| Nc1ccc(NS(=O)(=O)c2cc(Cl)cc(Cl)c2)cc1 | > 250 | > 250 |  |  |
| Nc1ccc(S(=O)(=O)Nc2cc(C(F)(F)F)cc(C(F)(F)F)c2)cc1 | 125 (≈ 325 µM) | 62.5 (≈ 163 µM) |  | inhibition zone (IZ) [3]: 1 mm |
| Cc1ccc(NS(=O)(=O)c2ccc(C(=O)O)cc2)cc1 |  |  | inactive |  |
| O=C(O)c1ccc(S(=O)(=O)Nc2ccc(I)cc2)cc1 |  |  | inactive |  |
| COc1ccc(NS(=O)(=O)c2ccc(NS(C)(=O)=O)cc2)cc1 |  |  | inactive |  |
| O=[N+]([O-])c1ccc(S(=O)(=O)Nc2ccccc2)cc1 |  |  | inactive |  |
| COc1ccc(NS(=O)(=O)c2ccc([N+](=O)[O-])cc2)cc1 |  |  | inactive |  |
| Cc1cc(C)cc(NS(=O)(=O)c2ccc(C(=O)O)cc2)c1 |  |  | inactive |  |
| O=S(=O)(Nc1ccc(C(F)(F)F)cc1)c1cc(C(F)(F)F)cc(C(F)(F)F)c1 | 7.8 (≈ 17.8 µM) | 3.9 (≈ 8.92 µM) |  |  |
| Nc1ccc(NS(=O)(=O)c2cc(C(F)(F)F)cc(C(F)(F)F)c2)cc1 | > 250 | > 250 |  |  |
| Nc1ccc(S(=O)(=O)Nc2ccc(C(F)(F)F)cc2)cc1 |  |  | inactive |  |
| O=[N+]([O-])c1ccc(NS(=O)(=O)c2cc(C(F)(F)F)cc(C(F)(F)F)c2)cc1 | 7.8 (≈ 18.8 µM) | 7.8 (≈ 18.8 µM) |  |  |
| O=S(=O)(Nc1cc(C(F)(F)F)cc(C(F)(F)F)c1)c1ccc(F)cc1 | 15.6 (≈ 40.3 µM) | 62.5 (≈ 161 µM) |  |  |
| COc1ccc(NS(=O)(=O)c2ccc(N)cc2)cc1 |  |  | inactive |  |
| CN(c1cc(C(F)(F)F)cc(C(F)(F)F)c1)S(=O)(=O)c1cc(Cl)cc(Cl)c1 | > 250 | > 250 |  |  |
| O=S(=O)(Nc1cc(Cl)cc(Cl)c1)c1ccc(Cl)cc1 | 31.3 (≈ 93 µM) | 62.5 (≈ 186 µM) |  |  |
| CN[C@H](CC(C)C)C(=O)N[C@H]1C(=O)N[C@@H](CC(N)=O)C(=O)N[C@H]2C(=O)N[C@H]3C(=O)N[C@H](C(=O)N[C@H](C(=O)O)c4cc(O)cc(O)c4-c4cc3ccc4O)[C@H](O)c3ccc(c(Cl)c3)Oc3cc2cc(c3O[C@@H]2O[C@H](CO)[C@@H](O)[C@H](O)[C@H]2O[C@H]2C[C@](C)(N)[C@H](O)[C@H](C)O2)Oc2ccc(cc2Cl)[C@H]1O [VANCOMYCIN] |  | 125 (≈ 86.3 µM) |  |  |
| COc1ccc(NS(=O)(=O)c2ccc(C(=O)O)cc2)cc1 |  |  | inactive |  |
| Cc1ccc(NS(=O)(=O)c2cc(C(F)(F)F)cc(C(F)(F)F)c2)cc1 | > 250 | > 250 |  |  |
| COc1ccc(NS(=O)(=O)c2cc(Cl)cc(Cl)c2)cc1 | 125 (≈ 376 µM) | 125 (≈ 376 µM) |  |  |
| O=[N+]([O-])c1ccc(S(=O)(=O)Nc2cc(Cl)cc(Cl)c2)cc1 | > 250 | 62.5 (≈ 180 µM) |  |  |
| O=S(=O)(Nc1cc(C(F)(F)F)cc(C(F)(F)F)c1)c1ccc(C(F)(F)F)cc1 | 15.6 (≈ 35.7 µM) | 7.8 (≈ 17.8 µM) |  | inhibition zone (IZ) [3]: >20 mm |
| COc1ccc(S(=O)(=O)Nc2cc(C(F)(F)F)cc(C(F)(F)F)c2)cc1 | 62.5 (≈ 157 µM) | 62.5 (≈ 157 µM) |  | inhibition zone (IZ) [3]: 1 mm |
| O=S(=O)(Nc1cc(F)cc(F)c1)c1cc(C(F)(F)F)cc(C(F)(F)F)c1 | 2 (≈ 4.94 µM) | 7.8 (≈ 19.2 µM) |  | Activity [4]: Non-toxic |
| CS(=O)(=O)Nc1ccc(S(=O)(=O)Nc2cc(C(F)(F)F)cc(C(F)(F)F)c2)cc1 |  |  |  | inhibition zone (IZ) [3]: 0 mm |

| SMILES | MIC [1] [µg/mL] | MIC [2] [µg/mL] | Activity [3] | other results |
| --- | --- | --- | --- | --- |
| Cl.Nc1ccc(S(=O)(=O)Nc2cc(C(F)(F)F)cc(C(F)(F)F)c2)cc1 |  |  |  | inhibition zone (IZ) [3]: 1 mm |
| Cl.O=[N+]([O-])c1ccc(S(=O)(=O)Nc2cc(C(F)(F)F)cc(C(F)(F)F)c2)cc1 |  |  |  | inhibition zone (IZ) [3]: >20 mm |
| Cc1cccc(NS(=O)(=O)c2ccc([N+](=O)[O-])cc2)c1 |  |  |  | inhibition zone (IZ) [3]: 1 mm |
| Cc1ccc(NS(=O)(=O)c2ccc([N+](=O)[O-])cc2)cc1 |  |  | inactive |  |
| O=S(=O)(Nc1c(F)cccc1F)c1cc(C(F)(F)F)cc(C(F)(F)F)c1 | > 250 | > 250 |  |  |
| O=S(=O)(Nc1cc(F)cc(F)c1)c1cc(Cl)cc(Cl)c1 | 31.3 (≈ 92.6 µM) | 7.8 (≈ 23.1 µM) |  |  |
| O=S(=O)(Nc1cc(Cl)cc(Cl)c1)c1cc(C(F)(F)F)cc(C(F)(F)F)c1 | 0.5 (≈ 1.14 µM) | 1 (≈ 2.28 µM) |  | Activity [4]: Non-toxic |
| CS(=O)(=O)Nc1ccc(S(=O)(=O)Nc2ccccc2)cc1 |  |  | inactive |  |
| Cc1ccc(NS(=O)(=O)c2ccc(NS(C)(=O)=O)cc2)cc1 |  |  | inactive |  |
| Cc1ccc(NS(=O)(=O)c2ccc(N)cc2)cc1 |  |  | inactive |  |
| O=S(=O)(Nc1cc(C(F)(F)F)cc(C(F)(F)F)c1)c1cc(Cl)cc(Cl)c1 | 0.5 (≈ 1.14 µM) | 1 (≈ 2.28 µM) |  |  |
| Nc1ccc(S(=O)(=O)Nc2ccccc2)cc1 |  |  | inactive |  |
| O=S(=O)(Nc1cc(Cl)nc(Cl)c1)c1cc(C(F)(F)F)cc(C(F)(F)F)c1 | 15.6 (≈ 35.5 µM) | 7.8 (≈ 17.8 µM) |  |  |
| O=S(=O)(Nc1ccc(Cl)cc1)c1cc(Cl)cc(Cl)c1 | > 250 | 125 (≈ 371 µM) |  |  |
| O=[N+]([O-])c1ccc(S(=O)(=O)Nc2ccc(C(F)(F)F)cc2)cc1 |  |  | inactive |  |
| O=S(=O)(Nc1cc(Cl)c(O)c(Cl)c1)c1cc(C(F)(F)F)cc(C(F)(F)F)c1 | 125 (≈ 275 µM) | 62.5 (≈ 138 µM) |  |  |
| O=S(=O)(Nc1cc(C(F)(F)F)cc(C(F)(F)F)c1)c1cccc(Cl)c1 | 31.3 (≈ 77.5 µM) | 15.6 (≈ 38.6 µM) |  |  |
| COc1ccc(NS(=O)(=O)c2cc(C(F)(F)F)cc(C(F)(F)F)c2)cc1 | > 250 | 125 (≈ 313 µM) |  |  |
| Cc1ccc(S(=O)(=O)Nc2cc(C(F)(F)F)cc(C(F)(F)F)c2)cc1 | 62.5 (≈ 163 µM) | 62.5 (≈ 163 µM) | inactive |  |
| Cc1cccc(NS(=O)(=O)c2ccc(N)cc2)c1 |  |  | inactive |  |
| O=[N+]([O-])c1ccc(NS(=O)(=O)c2cc(Cl)cc(Cl)c2)cc1 | 7.8 (≈ 22.5 µM) | 15.6 (≈ 44.9 µM) |  |  |
| Cc1cc(C)cc(NS(=O)(=O)c2ccc([N+](=O)[O-])cc2)c1 |  |  | inactive |  |
| Nc1ccc(S(=O)(=O)Nc2ccc(Cl)cc2)cc1 |  |  | inactive |  |
| O=S(=O)(Nc1ccc(Cl)cc1)c1cc(C(F)(F)F)cc(C(F)(F)F)c1 | 31.3 (≈ 77.5 µM) | 62.5 (≈ 155 µM) |  |  |
| Cc1cccc(NS(=O)(=O)c2ccc(NS(C)(=O)=O)cc2)c1 |  |  | inactive |  |
| O=S(=O)(Nc1ccc(Cl)cc1Cl)c1cc(C(F)(F)F)cc(C(F)(F)F)c1 | > 250 | > 250 |  |  |

| SMILES | MIC [1] [µg/mL] | MIC [2] [µg/mL] | Activity [3] | other results |
| --- | --- | --- | --- | --- |
| Cc1ccccc1NS(=O)(=O)c1ccc(NS(C)(=O)=O)cc1 |  |  | inactive |  |
| O=S(=O)(Nc1ccc(F)cc1F)c1cc(C(F)(F)F)cc(C(F)(F)F)c1 | > 250 | > 250 |  |  |
| Cc1ccccc1NS(=O)(=O)c1ccc(C(=O)O)cc1 |  |  | inactive |  |
| O=S(=O)(Nc1ccc(C(F)(F)F)cn1)c1cc(Cl)cc(Cl)c1 | > 250 | > 250 |  |  |
| O=S(=O)(Nc1cc(Cl)c(O)c(Cl)c1)c1cc(Cl)cc(Cl)c1 | 31.3 (≈ 80.9 µM) | 31.3 (≈ 80.9 µM) |  |  |
| O=S(=O)(Nc1cc(F)ccc1F)c1cc(C(F)(F)F)cc(C(F)(F)F)c1 | 15.6 (≈ 38.5 µM) | 62.5 (≈ 154 µM) |  |  |
| COc1ccc(S(=O)(=O)Nc2cc(Cl)cc(Cl)c2)cc1 | 250 (≈ 753 µM) | 125 (≈ 376 µM) |  |  |
| Cc1cc(C)cc(NS(=O)(=O)c2ccc(NS(C)(=O)=O)cc2)c1 |  |  | inactive |  |
| Cc1cc(C)cc(NS(=O)(=O)c2ccc(N)cc2)c1 |  |  | inactive |  |
| CS(=O)(=O)Nc1ccc(S(=O)(=O)Nc2ccc(Cl)cc2)cc1 |  |  |  | inhibition zone (IZ) [3]: 0 mm |
| O=S(=O)(Nc1cc(Cl)nc(Cl)c1)c1cc(Cl)cc(Cl)c1 | 15.6 (≈ 41.9 µM) | 7.8 (≈ 21 µM) |  |  |
| O=S(=O)(Nc1cccc(F)c1F)c1cc(C(F)(F)F)cc(C(F)(F)F)c1 | 15.6 (≈ 38.5 µM) | 62.5 (≈ 154 µM) |  |  |
| O=S(=O)(Nc1ccc(C(F)(F)F)cc1)c1cc(Cl)cc(Cl)c1 | 31.3 (≈ 84.6 µM) | 31.3 (≈ 84.6 µM) |  |  |
| O=S(=O)(Nc1cc(Cl)cc(Cl)c1)c1ccc(C(F)(F)F)cc1 | 15.6 (≈ 42.1 µM) | 7.8 (≈ 21.1 µM) |  |  |
| O=S(=O)(Nc1ccc(F)c(F)c1)c1cc(C(F)(F)F)cc(C(F)(F)F)c1 | 3.9 (≈ 9.62 µM) | 7.8 (≈ 19.2 µM) |  |  |
| O=S(=O)(Nc1c(Cl)cccc1Cl)c1cc(C(F)(F)F)cc(C(F)(F)F)c1 | > 250 | > 250 |  |  |
| Cc1ccccc1NS(=O)(=O)c1ccc(N)cc1 |  |  | inactive |  |
| Cc1ccc(S(=O)(=O)Nc2cc(Cl)cc(Cl)c2)cc1 | 125 (≈ 395 µM) | 62.5 (≈ 198 µM) |  |  |
| Nc1ccc(S(=O)(=O)Nc2cc(Cl)cc(Cl)c2)cc1 | 250 (≈ 788 µM) | 31.3 (≈ 98.7 µM) |  |  |
| CS(=O)(=O)Nc1ccc(S(=O)(=O)Nc2ccc(C(F)(F)F)cc2)cc1 |  |  | inactive |  |
| O=S(=O)(Nc1cccc(C(F)(F)F)c1)c1cc(Cl)cc(Cl)c1 | 125 (≈ 338 µM) | 62.5 (≈ 169 µM) |  |  |
| Nc1ccc(S(=O)(=O)Nc2ccc(I)cc2)cc1 |  |  | inactive |  |
| O=S(=O)(Nc1cc(C(F)(F)F)cc(C(F)(F)F)c1)c1ccc(Cl)cc1 | 7.8 (≈ 19.3 µM) | 7.8 (≈ 19.3 µM) |  | inhibition zone (IZ) [3]: 15 mm |
| CN(c1cc(Cl)cc(Cl)c1)S(=O)(=O)c1cc(C(F)(F)F)cc(C(F)(F)F)c1 | > 250 | > 250 |  |  |
| O=[N+]([O-])c1ccc(S(=O)(=O)Nc2cc(C(F)(F)F)cc(C(F)(F)F)c2)cc1 | 31.3 (≈ 75.6 µM) | 3.9 (≈ 9.41 µM) |  | inhibition zone (IZ) [3]: >20 mm |
